Shown are actives, neighbours in structure and some others; about 3.2% of the full set was active somewhere.
Ecoli rRNA inh: selective bacterial rRNA inhibition in E. coli. E. coli WT GFP vs humanized-ribosome RFP mutants, fluorescence, 24 h; active compounds read low; DMSO median 0, no signal -100. GFP signal change (wild-type ribosome), % (concentration not given with the values). 1.6% of 350,000 active. AID 720706;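 active = significant combined selectivity score with lowered wild-type GFP, culture density cut under 30%, mutant RFP and density less affected; inactive = any of these conditions unmet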
DENV2 CPE rescue: protects cells from dengue virus 2 cytopathic effect; DENV2-infected cells, cytopathic effect rescue, plate reader; CPE inhibition, % at 9.99 µM; 1.7% of 350,000 active; in the data active = CPE inhibition above about 20%, passing the limit was not always enough; inconclusive = no clear call, values can overlap the other calls; tested in BHK-21 cells;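 also: 0% = median of neutral control wells and 100% = median of positive control wells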
Cneo AK release: causes C. neoformans cell lysis. adenylate kinase release luminescence, 4 h; normalised: neutral wells 0, clomiphene wells 100. lysis activity, % at 15 µM. 0.2% of 360,000 active;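 active = mean lysis activity across replicates of at least 80%, whatever share of replicates individually reach that level; inactive = mean lysis activity below 80%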
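Material – log-phase Cryptococcus neoformans yeast cells · Input – 5 × 10^6 yeast cells/mL · Medium – fresh YPD growth medium · Doses – single compound concentration per well · Timing – static 4 h at 37 °C with compound, 1 h detection · Detection – adenylate kinase release luminescence · Read-out – signal increase indicating cell lysis · Control set – Clomiphene as positive lysis control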
PfHsp90 yeast 2: growth inhibition of yeast expressing Plasmodium Hsp90; S. cerevisiae expressing PfHsp90, BacTiter-Glo ATP, 48 h; yeast lacking PDR1 and PDR3 efflux regulators; inhibition, % at 9.4 µM; 0.32% of 310,000 active; AID 504621;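 active = every replicate shows inhibition above about 80%, whatever the replicate mean, limit read from the data; inconclusive = mean inhibition reaches the set limit but some replicate falls short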;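 also: 0% = DMSO neutral controls and 100% = 20 µM radicicol positive controls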
S100A4 inh HTS: inhibitors of human S100A4 binding to myosin IIA peptide; 0.14% of 360,000 active; AID 652163; P26447; inhibition, % at 10.7 µM; S100A4/TAMRA-MyoIIA peptide fluorescence polarization;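 active = mean inhibition of at least 70% across replicates, with every replicate also reaching that level; inconclusive = mean inhibition reaches 70% but some replicates fall short; inactive = mean inhibition below 70%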
Target sequence (P26447 whole entry, looked up): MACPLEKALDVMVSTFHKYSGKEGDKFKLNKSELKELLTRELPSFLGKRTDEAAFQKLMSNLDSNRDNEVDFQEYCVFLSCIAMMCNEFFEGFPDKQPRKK
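incubation = readout 5 min after mixing, signal stable up to 60 min | system = S100A4 monomer protein | buffer or medium = HEPES pH 7.2 with CaCl2, KCl, NaCl, DTT, Triton | benchmarks = neutral control DMSO, positive control TFP | also added = fluorescent myosin IIA peptide, 5 nM | compound dosing = one concentration per compound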
MLL AF4-AF9 inh: MLL-AF4/AF9 protein interaction inhibition; 0.47% of 350,000 active; P42568; inhibition, % at 10 µM; AlphaScreen, biotin-AF4 peptide binding to FLAG-AF9;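 active = every replicate reaching a set inhibition limit, whatever the replicate mean, cut at about 25% in these data; inconclusive = mean inhibition reaches that limit but some replicates miss it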;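 also: 0% = plate neutral control median and 100% = total signal loss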
Target sequence (P42568 whole entry, looked up): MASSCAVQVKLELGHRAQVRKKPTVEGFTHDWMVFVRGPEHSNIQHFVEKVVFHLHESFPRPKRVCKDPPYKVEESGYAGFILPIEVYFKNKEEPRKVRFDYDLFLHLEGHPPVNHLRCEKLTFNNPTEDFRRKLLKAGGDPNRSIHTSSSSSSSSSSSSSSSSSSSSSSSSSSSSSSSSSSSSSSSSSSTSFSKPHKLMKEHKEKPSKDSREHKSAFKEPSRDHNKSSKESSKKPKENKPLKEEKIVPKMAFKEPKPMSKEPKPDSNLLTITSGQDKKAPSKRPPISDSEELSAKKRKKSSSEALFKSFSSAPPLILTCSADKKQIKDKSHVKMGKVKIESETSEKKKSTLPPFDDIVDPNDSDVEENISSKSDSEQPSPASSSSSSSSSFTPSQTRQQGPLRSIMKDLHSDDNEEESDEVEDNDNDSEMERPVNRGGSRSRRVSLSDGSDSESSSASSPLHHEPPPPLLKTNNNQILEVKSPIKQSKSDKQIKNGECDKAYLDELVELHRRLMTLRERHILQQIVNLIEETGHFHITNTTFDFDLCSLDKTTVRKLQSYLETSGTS
The depositor's hits bear a star; ? = inconclusive; · = no result shown; ! = a repeat was not active.

SMILES	Ecoli rRNA inh	DENV2 CPE rescue	Cneo AK release	PfHsp90 yeast 2	S100A4 inh HTS	MLL AF4-AF9 inh
COc1ccc(CN(C)C[C@H]2OCCCC[C@@H](C)Oc3ccc(NC(=O)Nc4ccc5c(c4)OCO5)cc3C(=O)N([C@@H](C)CO)C[C@H]2C)cc1	4	-23	54	·	-5	32*
COc1ccc2c3c([nH]c2c1)[C@H](CO)N(C(=O)C1CCCC1)CC31CN(C)C1	2	4	·	·	-1	-1
CO[C@H]1CN(C)C(=O)c2ccc(NC(=O)C3CC3)cc2OC[C@@H](C)N(CCc2ccccc2)C[C@H]1C	4	-2	-1	·	8	0
CC(C)NC(=O)N(C)C[C@H]1Oc2c(NC(=O)CCCCCC(=O)Nc3ccccc3N)cccc2C(=O)N([C@@H](C)CO)C[C@@H]1C	2	-1	·	·	-9	0
C[C@@H]1CN([C@H](C)CO)C(=O)Cc2cc(NS(=O)(=O)c3ccc(F)cc3)ccc2O[C@@H]1CN(C)C	2	?	-6	·	11	2
O=C(CCN1CCCCC1)NCC[C@@H]1CC[C@H](NC(=O)c2ccc(F)cc2)[C@@H](CO)O1	2	-8	86*	·	1	4
CO[C@@H]1CN(C)C(=O)c2ccc(NC(=O)NC(C)C)cc2OC[C@H](C)NC[C@@H]1C	3	-3	82*	·	5	-1
Cc1csc2ncnc(N3CCN(C(=S)Nc4ccc(C(F)(F)F)cc4)CC3)c12	-31	1	-4	-21	-2	2
COC(=O)c1ccccc1NC(=O)c1nc(S(=O)(=O)Cc2ccccc2)ncc1Cl	5	2	0	-5	2	-3
CC(C)CC#Cc1cnc2c(c1)C(=O)N([C@H](C)CO)C[C@H](C)[C@H](CN(C)C(=O)c1ccc(F)cc1)O2	-2	5	-1	·	-3	0
Cc1ccc(O)c(NC(=O)C2=CC(c3cccs3)=NS(=O)(=O)N2C)c1	-7	2	0	5	4	4
Cc1cc(N2C(=O)C(O)=C(C(=O)c3cc4ccccc4o3)C2c2ccc(Cl)cc2)no1 (stereo not drawn)	-24*	-2	-2	-6	-2	-3
Cc1cc(OCC(=O)NC2CC(C)(C)NC(C)(C)C2)c(C)cc1Br	0	42*	8	-6	-1	-3
CNC[C@@H]1Oc2ccc(NC(C)=O)cc2C(=O)N(C)C[C@H]1C	7	·	·	·	·	·
COc1cc(CO)cc(I)c1O[C@H]1C=C(C(=O)NCCO)C[C@@H](N(C(=O)c2cc3ccccc3oc2=O)C2CCCCCC2)[C@@H]1O	·	-1	-4	·	4	2
O=C(Nc1ccccc1)N1CCCCN2[C@H](CO)[C@@H](c3ccc(C#Cc4ccccc4)cc3)[C@@H]2C1	3	0	1	·	6	-5
COc1ccc(/C=C/C(=O)Nc2ccccc2C(=O)N2CCCC2)cc1	·	·	-3	-6	·	·
O=C1NC(c2ccccc2)=CC(c2ccccc2O)N1 (stereo not drawn)	2	145*	1	-9	-3	-1
C[C@@H]1CCCCO[C@@H](CN(C)C)[C@@H](C)CN([C@@H](C)CO)C(=O)c2cc(NS(=O)(=O)c3ccccc3)ccc2O1	2	4	-2	·	-2	-4
COC(=O)c1ccc(N2C(=O)CC(N3CCC(O)(c4ccc(Br)cc4)CC3)C2=O)cc1 (stereo not drawn)	·	·	·	100*	·	·
CCN(CC)CCOC(=O)c1ccc(NC(=O)CCCN2C(=O)/C(=C\c3cccs3)SC2=S)cc1	-27*	11	6	-19	-12	12
Cc1noc(C)c1NC(=O)Nc1ccc2c(c1)C(=O)N([C@H](C)CO)C[C@H](C)[C@H](CN(C)C(=O)Nc1ccccc1)OCCCC[C@H](C)O2	2	68*	-3	·	5	-3
Oc1cccc(/C=N/Nc2cccc3cccnc23)c1	-35*	7	11	2	3	3
CO[C@@H]1CN(C)C(=O)c2cc(NC(=O)c3cnccn3)ccc2OC[C@H](C)N(C)C[C@H]1C	-2	18	1	·	-23	-1
Cc1cc(N2CCN(C)CC2)n2nc(-c3ccc(Cl)cc3)nc2n1	10	35*	·	3	-2	0
SMILES	Ecoli rRNA inh	DENV2 CPE rescue	Cneo AK release	PfHsp90 yeast 2	S100A4 inh HTS	MLL AF4-AF9 inh
COCC(=O)Nc1ccc2c(c1)[C@@H]1C[C@@H](CC(=O)NCc3cccc(F)c3)O[C@@H](CO)[C@@H]1O2	-1	5	4	·	1	1
CC(C)NC(=O)Nc1ccc2c(c1)C(=O)N([C@H](C)CO)C[C@@H](C)[C@H](CN(C)C(=O)Nc1ccccc1)OCCCC[C@@H](C)O2	-4	2	118*	·	9	-2
C[C@@H]1CN([C@@H](C)CO)C(=O)c2cc(C3=CCCC3)cnc2O[C@H]1CN(C)C(=O)C1CCC1	-2	1	-1	·	1	-6
O=C(CC(F)(F)F)N1C[C@@H]2[C@H](c3ccccc31)[C@H](CO)N2C(=O)c1ccncc1	3	-5	45	·	22	1
Cc1ccccc1CN1[C@@H](Cc2ccccc2)COCCS1(=O)=O	·	·	-2	·	·	·
C[C@H](CO)N1C[C@H](C)[C@@H](CN(C)C(=O)Nc2ccc(C(F)(F)F)cc2)Oc2ncc(-c3cccnc3)cc2C1=O	4	30*	-9	·	-13	-2
C[C@@H]1CCCCO[C@@H](CN(C)C(=O)CCCN(C)C)[C@H](C)CN([C@H](C)CO)C(=O)c2cc(NC(=O)Nc3ccc4c(c3)OCO4)ccc2O1	3	-3	5	·	·	·
COc1ccc(NC(=O)c2ccc(NC(=O)c3ccncc3)cc2)cc1	-1	-4	2	-28	-10	31*
CN(Cc1ccccc1)CC1CCCN(CCc2ccccc2F)C1 (stereo not drawn)	6	39*	-2	0	-6	1
C=CCNC(=S)N(C)[C@H]1C[C@H]2c3cc(-c4ccccc4C)ccc3CCN2C[C@H]1[C@H](C)O	-30*	-6	·	·	1	·
COc1ccc(NC(=O)N(C)C[C@@H]2Oc3ncc(C#Cc4ccc(F)cc4)cc3C(=O)N([C@H](C)CO)C[C@@H]2C)cc1	0	63*	-1	·	3	2
CN1CCN(CCCN2c3ccccc3Sc3ccc(Cl)cc32)CC1	·	3	14	-2	-6	36*

Compound activity from PubChem BioAssay.
